What was measured:
[1] = system: Nucleic Acid; assay: Binding affinity to wild type HIV1 TAR RNA assessed as association constant at pH 6.8 by ethidium bromide displacement assay based Scatchard analysis method; format: nucleic-acid assay; settings: Human immunodeficiency virus 1
Method in brief: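 Ethidium bromide displacement: 5 μM EtBr with TAR RNA at 200 nM/strand (under 20% of EtBr bound) in 100 mM KCl, 10 mM SC, 0.5 mM EDTA, pH 6.8. Ligand added in concentrated aliquots, at most 4% v/v. Excitation 545 nm, emission 580–660 nm, intensity at 610 nm. Association constant obtained by Scatchard analysis of the titration data.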

[2] = molecular target: Nucleic Acid; assay: Binding affinity to wild type HIV1 TAR RNA at pH 6.8 by ethidium bromide displacement assay; format: nucleic-acid assay, Human immunodeficiency virus 1
Method in brief: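 TAR RNA (200 nM/strand) and EtBr (5 μM) in 100 mM KCl, 10 mM SC, 0.5 mM EDTA, pH 6.8, titrated with ligand aliquots (at most 4% v/v). Fluorescence excited at 545 nm and read at 610 nm. IC50 is the ligand concentration that displaces 50% of EtBr, taken from a sigmoidal fit of fraction displaced versus log ligand concentration.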

[3] = molecular target: Nucleic Acid; assay: Binding affinity to HIV1 TAR RNA bulgeless tetraloop mutant at pH 6.8 by ethidium bromide displacement assay; format: nucleic-acid assay, Human immunodeficiency virus 1
Method in brief: (§1)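 Synthetic 2′-ACE-protected TAR RNA, deprotected, heated 98 °C 5 min, then ice-cooled 15 min. TAR RNA at 200 nM/strand with ethidium bromide 5 μM in 100 mM KCl, 10 mM SC, 0.5 mM EDTA, pH 6.8. Ligand added stepwise, ≤4% v/v. Excitation 545 nm, emission 580–660 nm, intensity at 610 nm normalized. IC50 from sigmoidal fit of fraction EtBr displaced vs log ligand; association constants from Scatchard analysis.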

[4] = system: Nucleic Acid; assay: Binding affinity to HIV1 TAR RNA U3 bulge mutant at assessed as association constant at pH 6.8 by ethidium bromide displacement assay based Scatchard analysis method; format: nucleic-acid assay; settings: Human immunodeficiency virus 1; method in brief: as §1
[5] = system: Nucleic Acid; assay: Binding affinity to HIV1 TAR RNA bulgeless tetraloop mutant assessed as association constant at pH 6.8 by ethidium bromide displacement assay based Scatchard analysis method; format: nucleic-acid assay; settings: Human immunodeficiency virus 1; method in brief: as §1
[6] = system: Nucleic Acid; assay: Binding affinity to HIV1 TAR RNA bulgeless mutant assessed as association constant at pH 6.8 by ethidium bromide displacement assay based Scatchard analysis method; format: nucleic-acid assay; settings: Human immunodeficiency virus 1; method in brief: as §1
[7] = system: Nucleic Acid; assay: Binding affinity to HIV1 TAR RNA tetraloop mutant assessed as association constant at pH 6.8 by ethidium bromide displacement assay based Scatchard analysis method; format: nucleic-acid assay; settings: Human immunodeficiency virus 1; method in brief: as §1
[8] = molecular target: Nucleic Acid; assay: Binding affinity to HIV1 TAR RNA U3 bulge mutant at pH 6.8 by ethidium bromide displacement assay; format: nucleic-acid assay, Human immunodeficiency virus 1; method in brief: as §1
[9] = molecular target: Nucleic Acid; assay: Binding affinity to HIV1 TAR RNA tetraloop mutant at pH 6.8 by ethidium bromide displacement assay; format: nucleic-acid assay, Human immunodeficiency virus 1; method in brief: as §1
[10] = molecular target: Nucleic Acid; assay: Binding affinity to HIV1 TAR RNA bulgeless mutant at pH 6.8 by ethidium bromide displacement assay; format: nucleic-acid assay, Human immunodeficiency virus 1; method in brief: as §1

In the case of `NC[C@@H]1O[C@H](O[C@H]2[C@@H](O)[C@H](O[C@@H]3[C@@H](O)[C@H](N)C[C@H](N)[C@H]3O[C@H]3O[C@H](CN)[C@@H](O)[C@H](O)[C@H]3N)O[C@@H]2Cn2cc(-c3ccc(-c4cn(C[C@H]5O[C@@H](O[C@@H]6[C@@H](O)[C@H](N)C[C@H](N)[C@H]6O[C@H]6O[C@H](CN)[C@@H](O)[C@H](O)[C@H]6N)[C@H](O)[C@@H]5O[C@H]5O[C@@H](CN)[C@@H](O)[C@H](O)[C@H]5N)nn4)cc3)nn2)[C@H](N)[C@@H](O)[C@@H]1O`, the K [1] is reported as 1.5 ×10⁸ /M and the IC50 [2] is reported as 150 nM.

For `NC[C@@H]1O[C@H](O[C@H]2[C@@H](O)[C@H](O[C@@H]3[C@@H](O)[C@H](N)C[C@H](N)[C@H]3O[C@H]3O[C@H](CN)[C@@H](O)[C@H](O)[C@H]3N)O[C@@H]2Cn2cc(COCCCCCCCCCCCCOCc3cn(C[C@H]4O[C@@H](O[C@@H]5[C@@H](O)[C@H](N)C[C@H](N)[C@H]5O[C@H]5O[C@H](CN)[C@@H](O)[C@H](O)[C@H]5N)[C@H](O)[C@@H]4O[C@H]4O[C@@H](CN)[C@@H](O)[C@H](O)[C@H]4N)nn3)nn2)[C@H](N)[C@@H](O)[C@@H]1O`, the IC50 [3] was 158 nM, the K [1] was 2.5 ×10⁷ /M and the K [4] was 1.5 ×10⁶ /M. The K [5] was 2.7 ×10⁷ /M, the K [6] was 4.4 ×10⁷ /M and the K [7] was 2 ×10⁶ /M. The IC50 [2] was 144 nM, the IC50 [8] was 326 nM and the IC50 [9] was 300 nM.

`NC[C@@H]1O[C@H](O[C@H]2[C@@H](O)[C@H](O[C@@H]3[C@@H](O)[C@H](N)C[C@H](N)[C@H]3O[C@H]3O[C@H](CN)[C@@H](O)[C@H](O)[C@H]3N)O[C@@H]2Cn2cc(COCCCCCCCCOCc3cn(C[C@H]4O[C@@H](O[C@@H]5[C@@H](O)[C@H](N)C[C@H](N)[C@H]5O[C@H]5O[C@H](CN)[C@@H](O)[C@H](O)[C@H]5N)[C@H](O)[C@@H]4O[C@H]4O[C@@H](CN)[C@@H](O)[C@H](O)[C@H]4N)nn3)nn2)[C@H](N)[C@@H](O)[C@@H]1O` gave an IC50 [3] of 106 nM, a K [1] of 7.6 ×10⁶ /M and a K [4] of 4.8 ×10⁶ /M. For the same compound, the K [5] was 7.2 ×10⁷ /M, the K [6] was 6.8 ×10⁷ /M and the K [7] was 1.4 ×10⁷ /M. For the same compound, the IC50 [2] was 156 nM, the IC50 [10] was 108 nM and the IC50 [8] was 234 nM. The IC50 [9] was 188 nM.

In the case of `NC[C@@H]1O[C@H](O[C@H]2[C@@H](O)[C@H](O[C@@H]3[C@@H](O)[C@H](N)C[C@H](N)[C@H]3O[C@H]3O[C@H](CN)[C@@H](O)[C@H](O)[C@H]3N)O[C@@H]2Cn2cc(CCCc3cn(C[C@H]4O[C@@H](O[C@@H]5[C@@H](O)[C@H](N)C[C@H](N)[C@H]5O[C@H]5O[C@H](CN)[C@@H](O)[C@H](O)[C@H]5N)[C@H](O)[C@@H]4O[C@H]4O[C@@H](CN)[C@@H](O)[C@H](O)[C@H]4N)nn3)nn2)[C@H](N)[C@@H](O)[C@@H]1O`, the IC50 [3] is reported as 146 nM, the K [1] is reported as 7.1 ×10⁷ /M and the K [4] is reported as 6.9 ×10⁶ /M. The K [5] was 7.5 ×10⁷ /M, the K [6] was 8.9 ×10⁷ /M and the K [7] was 1.4 ×10⁷ /M. It also gave an IC50 [2] of 118 nM, an IC50 [10] of 134 nM and an IC50 [8] of 224 nM. For the same compound, the IC50 [9] was 190 nM.

For `NC[C@@H]1O[C@H](O[C@H]2[C@@H](O)[C@H](O[C@@H]3[C@@H](O)[C@H](N)C[C@H](N)[C@H]3O[C@H]3O[C@H](CN)[C@@H](O)[C@H](O)[C@H]3N)O[C@@H]2Cn2cc(CCCCc3cn(C[C@H]4O[C@@H](O[C@@H]5[C@@H](O)[C@H](N)C[C@H](N)[C@H]5O[C@H]5O[C@H](CN)[C@@H](O)[C@H](O)[C@H]5N)[C@H](O)[C@@H]4O[C@H]4O[C@@H](CN)[C@@H](O)[C@H](O)[C@H]4N)nn3)nn2)[C@H](N)[C@@H](O)[C@@H]1O`, the IC50 [3] was 216 nM, the K [1] was 2.6 ×10⁷ /M and the K [4] was 2.1 ×10⁶ /M. The K [5] was 1.2 ×10⁷ /M, the K [6] was 2.2 ×10⁷ /M and the IC50 [2] was 144 nM. The IC50 [10] was 160 nM, the IC50 [8] was 278 nM and the IC50 [9] was 278 nM.
